According to ChEMBL document CHEMBL4270612, “Discovery of dual GyrB/ParE inhibitors active against Gram-negative bacteria” (Eur J Med Chem, 2018):
Converted amounts (≈) assume the structure as drawn.

Legend:
Pseudomonas aeruginosa [1] = assay: Antibacterial activity against Pseudomonas aeruginosa ARC4060 after 24 hrs by broth microdilution method; format: functional; settings: ARC4060, 24 h
Procedure, shortened: (§1)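 Broth microdilution per CLSI. Bacterial suspension adjusted to 1×10^6 CFU/mL in cation-adjusted Mueller–Hinton broth and mixed 1:1 with 2-fold serial compound dilutions. Final DMSO 2.5% v/v. Plates incubated at 35 °C with shaking at 140 rpm for 24 h.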

Pseudomonas aeruginosa [2] = assay: Antibacterial activity against Pseudomonas aeruginosa ARC3611 after 24 hrs by broth microdilution method; format: functional; settings: ARC3611, 24 h; procedure, shortened: as §1
Pseudomonas aeruginosa [3] = assay: Antibacterial activity against Pseudomonas aeruginosa ARC3607 after 24 hrs by broth microdilution method; format: functional; settings: ARC3607, 24 h; procedure, shortened: as §1
Pseudomonas aeruginosa [4] = assay: Antibacterial activity against Pseudomonas aeruginosa PAO1 after 24 hrs by broth microdilution method; format: functional; settings: PAO1, 24 h; procedure, shortened: as §1
Acinetobacter baumannii [5] = assay: Antibacterial activity against Acinetobacter baumannii ARC3485 after 24 hrs by broth microdilution method; format: functional; settings: ARC3485, 24 h; procedure, shortened: as §1
Acinetobacter baumannii [6] = assay: Antibacterial activity against Acinetobacter baumannii ARC3495 after 24 hrs by broth microdilution method; format: functional; settings: ARC3495, 24 h; procedure, shortened: as §1
Enterobacter cloacae = assay: Antibacterial activity against Enterobacter cloacae ARC3528 after 24 hrs by broth microdilution method; format: functional; settings: ARC3528, 24 h; procedure, shortened: as §1
Acinetobacter baumannii [7] = assay: Antibacterial activity against Acinetobacter baumannii ARC3486 after 24 hrs by broth microdilution method; format: functional; settings: ARC3486, 24 h; procedure, shortened: as §1
Acinetobacter baumannii [8] = assay: Antibacterial activity against Acinetobacter baumannii ARC2728 after 24 hrs by broth microdilution method; format: functional; settings: ARC2728, 24 h; procedure, shortened: as §1
Acinetobacter baumannii [9] = assay: Antibacterial activity against Acinetobacter baumannii ARC3657 after 24 hrs by broth microdilution method; format: functional; settings: ARC3657, 24 h; procedure, shortened: as §1
Acinetobacter baumannii [10] = assay: Antibacterial activity against Acinetobacter baumannii ARC3489 after 24 hrs by broth microdilution method; format: functional; settings: ARC3489, 24 h; procedure, shortened: as §1
Acinetobacter baumannii [11] = assay: Antibacterial activity against Acinetobacter baumannii ARC3658 after 24 hrs by broth microdilution method; format: functional; settings: ARC3658, 24 h; procedure, shortened: as §1
Pseudomonas aeruginosa [12] = assay: Antibacterial activity against Pseudomonas aeruginosa ARC3514 after 24 hrs by broth microdilution method; format: functional; settings: ARC3514, 24 h
Procedure, shortened: (§2)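 Broth microdilution per CLSI. Bacterial suspension adjusted to 1×10^6 CFU/mL in cation-adjusted Mueller–Hinton broth and mixed 1:1 with 2-fold serial compound dilutions. Plates incubated at 35 °C with shaking at 140 rpm for 24 h.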

Acinetobacter baumannii [13] = assay: Antibacterial activity against Acinetobacter baumannii ARC2779 after 24 hrs by broth microdilution method; format: functional; settings: ARC2779, 24 h; procedure, shortened: as §1
Candida albicans = assay: Antifungal activity against Candida albicans ATCC 90028 after 24 hrs by broth microdilution method; format: functional; settings: ATCC 90028, 24 h
Staphylococcus aureus [14] = assay: Antibacterial activity against methicillin-resistant Staphylococcus aureus USA100 after 24 hrs by broth microdilution method; format: functional; settings: USA100, 24 h
Procedure, shortened: (§3)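 Broth microdilution per CLSI. Bacterial suspensions adjusted to 1×10^6 CFU/mL in cation-adjusted Mueller–Hinton broth, mixed 1:1 with 2-fold serial compound dilutions (final DMSO 2.5% v/v). Incubation 35 °C, 140 rpm, 24 h.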

Acinetobacter baumannii [15] = assay: Antibacterial activity against Acinetobacter baumannii ARC2782 after 24 hrs by broth microdilution method; format: functional; settings: ARC2782, 24 h; procedure, shortened: as §1
DNA gyrase subunit B = DNA gyrase subunit B (Escherichia coli, UniProt P0AES6); assay: Inhibition of Escherichia coli GyrB (1 to 220 residues) expressed in Escherichia coli BL21(DE3)
[16] = Thermodynamic solubility of the compound at pH 7.4; format: physicochemical; settings: buffer, read-out: Therm_solubility
Staphylococcus aureus [17] = assay: Antibacterial activity against methicillin-resistant Staphylococcus aureus FQ-R after 24 hrs by broth microdilution method; format: functional; procedure, shortened: as §3
[18] = Protein binding in human plasma; format: ADME, cell-free; settings: read-out: PPB (converted)
Pseudomonas aeruginosa [19] = assay: Antibacterial activity against Pseudomonas aeruginosa ARC3504 after 24 hrs by broth microdilution method; format: functional; settings: ARC3504, 24 h; procedure, shortened: as §1
Pseudomonas aeruginosa [20] = assay: Antibacterial activity against Pseudomonas aeruginosa ARC3505 after 24 hrs by broth microdilution method; format: functional; settings: ARC3505, 24 h; procedure, shortened: as §1
Staphylococcus aureus [21] = assay: Antibacterial activity against Staphylococcus aureus ATCC 29213 after 24 hrs by broth microdilution method; format: functional; settings: ATCC 29213, 24 h; procedure, shortened: as §1
Enterococcus faecalis = assay: Antibacterial activity against Enterococcus faecalis ATCC 29212 after 24 hrs by broth microdilution method; format: functional; settings: ATCC 29212, 24 h; procedure, shortened: as §1
Acinetobacter baumannii [22] = assay: Antibacterial activity against Acinetobacter baumannii ARC3515 after 24 hrs by broth microdilution method; format: functional; settings: ARC3515, 24 h; procedure, shortened: as §1
Pseudomonas aeruginosa [23] = assay: Antibacterial activity against Pseudomonas aeruginosa ARC003 after 24 hrs by broth microdilution method; format: functional; settings: ARC003, 24 h; procedure, shortened: as §1
Pseudomonas aeruginosa [24] = assay: Antibacterial activity against Pseudomonas aeruginosa harboring MexABCDXY deletion mutant after 24 hrs by broth microdilution method; format: functional; procedure, shortened: as §3
Pseudomonas aeruginosa [25] = assay: Antibacterial activity against Pseudomonas aeruginosa ARC3511 after 24 hrs by broth microdilution method; format: functional; settings: ARC3511, 24 h; procedure, shortened: as §2
Acinetobacter baumannii [26] = assay: Antibacterial activity against Acinetobacter baumannii ARC3493 after 24 hrs by broth microdilution method; format: functional; settings: ARC3493, 24 h; procedure, shortened: as §1
Pseudomonas aeruginosa [27] = assay: Antibacterial activity against Pseudomonas aeruginosa ARC3727 after 24 hrs by broth microdilution method; format: functional; settings: ARC3727, 24 h; procedure, shortened: as §2
Pseudomonas aeruginosa [28] = assay: Antibacterial activity against Pseudomonas aeruginosa ARC3729 after 24 hrs by broth microdilution method; format: functional; settings: ARC3729, 24 h; procedure, shortened: as §1
Pseudomonas aeruginosa [29] = assay: Antibacterial activity against Pseudomonas aeruginosa ARC3506 after 24 hrs by broth microdilution method; format: functional; settings: ARC3506, 24 h; procedure, shortened: as §1
Escherichia coli = assay: Antibacterial activity against tolC deficient Escherichia coli after 24 hrs by broth microdilution method; format: functional
Procedure, shortened: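 Broth microdilution per CLSI guidelines. Inoculum adjusted to 1×10^6 CFU/mL in cation-adjusted Mueller–Hinton broth, added 1:1 to 2-fold serial compound dilutions; final DMSO 2.5% v/v. Plates incubated 35 °C, 140 rpm, 24 h.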

Acinetobacter baumannii [30] = assay: Antibacterial activity against Acinetobacter baumannii ARC3492 after 24 hrs by broth microdilution method; format: functional; settings: ARC3492, 24 h; procedure, shortened: as §2
Pseudomonas aeruginosa [31] = assay: Antibacterial activity against Pseudomonas aeruginosa ARC4063 after 24 hrs by broth microdilution method; format: functional; settings: ARC4063, 24 h; procedure, shortened: as §2
Pseudomonas aeruginosa [32] = assay: Antibacterial activity against Pseudomonas aeruginosa ARC3916 after 24 hrs by broth microdilution method; format: functional; settings: ARC3916, 24 h; procedure, shortened: as §1
Pseudomonas aeruginosa [33] = assay: Antibacterial activity against Pseudomonas aeruginosa ARC3606 after 24 hrs by broth microdilution method; format: functional; settings: ARC3606, 24 h; procedure, shortened: as §1
Pseudomonas aeruginosa [34] = assay: Antibacterial activity against Pseudomonas aeruginosa ARC3509 after 24 hrs by broth microdilution method; format: functional; settings: ARC3509, 24 h; procedure, shortened: as §1
[35] = target: DNA topoisomerase 4 subunit B (Escherichia coli K-12, UniProt P20083); assay: Inhibition of Escherichia coli ParE
Chain of DNA topoisomerase 4 subunit B (P20083 whole entry): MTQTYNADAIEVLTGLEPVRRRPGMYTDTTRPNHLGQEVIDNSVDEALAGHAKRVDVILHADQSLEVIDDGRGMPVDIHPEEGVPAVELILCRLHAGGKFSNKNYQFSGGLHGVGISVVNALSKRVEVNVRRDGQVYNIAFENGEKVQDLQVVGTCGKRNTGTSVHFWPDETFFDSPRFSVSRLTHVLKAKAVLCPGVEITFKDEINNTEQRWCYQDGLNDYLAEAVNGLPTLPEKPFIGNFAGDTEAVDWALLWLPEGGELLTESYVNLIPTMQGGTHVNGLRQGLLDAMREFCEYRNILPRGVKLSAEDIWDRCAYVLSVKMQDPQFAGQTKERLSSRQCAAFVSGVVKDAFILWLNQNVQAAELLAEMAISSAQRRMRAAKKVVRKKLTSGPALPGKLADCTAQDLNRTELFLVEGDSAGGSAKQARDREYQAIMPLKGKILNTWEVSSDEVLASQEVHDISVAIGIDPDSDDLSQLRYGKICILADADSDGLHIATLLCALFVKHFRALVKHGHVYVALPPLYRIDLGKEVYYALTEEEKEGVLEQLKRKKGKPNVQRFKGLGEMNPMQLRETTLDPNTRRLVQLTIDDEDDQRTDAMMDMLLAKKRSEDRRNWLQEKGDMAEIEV

[36] = Growth inhibition of human A549 cells; format: cell-based
Acinetobacter baumannii [37] = assay: Antibacterial activity against Acinetobacter baumannii ARC2780 after 24 hrs by broth microdilution method; format: functional; settings: ARC2780, 24 h; procedure, shortened: as §2
Acinetobacter baumannii [38] = assay: Antibacterial activity against Acinetobacter baumannii ARC2781 after 24 hrs by broth microdilution method; format: functional; settings: ARC2781, 24 h; procedure, shortened: as §2

## CCNC(=O)Nc1cc(-c2nc(C(F)(F)F)cs2)c(-c2cc(-c3n[nH]c(=O)o3)cnc2N2C3CCC2CN(C)C3)cn1
Pseudomonas aeruginosa [1]
  MIC: 8 µg/mL (≈ 13.3 µM)
Pseudomonas aeruginosa [2]
  MIC: 4 µg/mL (≈ 6.65 µM)
Pseudomonas aeruginosa [3]
  MIC: 16 µg/mL (≈ 26.6 µM)
Pseudomonas aeruginosa [4]
  MIC: 2.4 µg/mL (≈ 3.99 µM)
Acinetobacter baumannii [5]
  MIC: 2 µg/mL (≈ 3.32 µM)
Acinetobacter baumannii [6]
  MIC: 0.5 µg/mL (≈ 0.831 µM)
Enterobacter cloacae
  MIC: 32 µg/mL (≈ 53.2 µM)
Acinetobacter baumannii [7]
  MIC: 2 µg/mL (≈ 3.32 µM)
Acinetobacter baumannii [8]
  MIC: 1 µg/mL (≈ 1.66 µM)
Acinetobacter baumannii [9]
  MIC: 2 µg/mL (≈ 3.32 µM)
Acinetobacter baumannii [10]
  MIC: 1 µg/mL (≈ 1.66 µM)
Acinetobacter baumannii [11]
  MIC: 1 µg/mL (≈ 1.66 µM)
Pseudomonas aeruginosa [12]
  MIC: 4 µg/mL (≈ 6.65 µM)
Acinetobacter baumannii [13]
  MIC: 1 µg/mL (≈ 1.66 µM)
Candida albicans
  MIC: > 64 µg/mL
Staphylococcus aureus [14]
  MIC: < 0.06 µg/mL
Acinetobacter baumannii [15]
  MIC: 1 µg/mL (≈ 1.66 µM)
DNA gyrase subunit B
  IC50: 6 nM
[16]
  solubility thermodynamic: 1490 µM (≈ 896 µg/mL)
Staphylococcus aureus [17]
  MIC: < 0.06 µg/mL
[18]
  fraction unbound: 0.211
Pseudomonas aeruginosa [19]
  MIC: 8 µg/mL (≈ 13.3 µM)
Pseudomonas aeruginosa [20]
  MIC: 8 µg/mL (≈ 13.3 µM)
Staphylococcus aureus [21]
  MIC: < 0.06 µg/mL
Enterococcus faecalis
  MIC: < 0.06 µg/mL
Acinetobacter baumannii [22]
  MIC: 1 µg/mL (≈ 1.66 µM)
Pseudomonas aeruginosa [23]
  MIC: 2 µg/mL (≈ 3.32 µM)
Pseudomonas aeruginosa [24]
  MIC: 0.3 µg/mL (≈ 0.499 µM)
Pseudomonas aeruginosa [25]
  MIC: 2 µg/mL (≈ 3.32 µM)
Acinetobacter baumannii [26]
  MIC: 1 µg/mL (≈ 1.66 µM)
Pseudomonas aeruginosa [27]
  MIC: 4 µg/mL (≈ 6.65 µM)
Pseudomonas aeruginosa [28]
  MIC: 4 µg/mL (≈ 6.65 µM)
Pseudomonas aeruginosa [29]
  MIC: 4 µg/mL (≈ 6.65 µM)
Escherichia coli
  MIC: 0.12 µg/mL (≈ 0.199 µM)
Acinetobacter baumannii [30]
  MIC: 1 µg/mL (≈ 1.66 µM)
Pseudomonas aeruginosa [31]
  MIC: 8 µg/mL (≈ 13.3 µM)
Pseudomonas aeruginosa [32]
  MIC: 4 µg/mL (≈ 6.65 µM)
Pseudomonas aeruginosa [33]
  MIC: 8 µg/mL (≈ 13.3 µM)
Pseudomonas aeruginosa [34]
  MIC: 8 µg/mL (≈ 13.3 µM)
[35]
  IC50: 4 nM
[36]
  GI50: > 40 µM
Acinetobacter baumannii [37]
  MIC: 0.5 µg/mL (≈ 0.831 µM)
Acinetobacter baumannii [38]
  MIC: 0.25 µg/mL (≈ 0.416 µM)
